Results: ChEMBL document CHEMBL1121789, “Some analogues of luteinizing hormone-releasing hormone with substituents in position 10” (1981)
Square brackets hold non-standard residues; d marks the D form. Peptide text beside a SMILES is read from it. * marks the point of attachment. pGlu = O=C1CC[C@@H](C(=O)O)N1; X1 = O=C(NN*)C(F)(F)F; X5 = N/C(S)=N\N*; X2 = CC(=O)NN*; X3 = CN(N)*; X4 = O=CNN*

Key:
Rattus norvegicus [1] = species on record: Rattus norvegicus; assay: In vitro FSH-release potency of compound was measured in rat hemipituitaries by taking LH-RH as standard; format: functional
In short: (§1)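 Rat hemipituitaries incubated in vitro with each analogue, usually at two dose levels in a 2 × 2 (four-point) design against an LH-RH standard. Media sampled 6 h later and assayed for LH and FSH by radioimmunoassay. Potency expressed relative to the standard, with 95% confidence limits.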

Rattus norvegicus [2] = species on record: Rattus norvegicus; assay: In vitro LH-release potency of compound was measured in rat hemipituitaries by taking LH-RH as standard; format: functional; in short: as §1

Row | SMILES | Potency (Rattus norvegicus [1]) | Potency (Rattus norvegicus [2])
1 | CC(C)C[C@H](NC(=O)CNC(=O)[C@H](Cc1ccc(O)cc1)NC(=O)[C@H](CO)NC(=O)[C@H](Cc1c[nH]c2ccccc12)NC(=O)[C@H](Cc1c[nH]cn1)NC(=O)[C@@H]1CCC(=O)N1)C(=O)N[C@@H](CCCN=C(N)N)C(=O)N1CCC[C@H]1C(=O)NNC(=O)C(F)(F)F ([pGlu]HWSYGLRP-X1) | 0.9 | 1
2 | CC(=O)NNC(=O)[C@@H]1CCCN1C(=O)[C@H](CCCN=C(N)N)NC(=O)[C@H](CC(C)C)NC(=O)CNC(=O)[C@H](Cc1ccc(O)cc1)NC(=O)[C@H](CO)NC(=O)[C@H](Cc1c[nH]c2ccccc12)NC(=O)[C@H](Cc1c[nH]cn1)NC(=O)[C@@H]1CCC(=O)N1 ([pGlu]HWSYGLRP-X2) | 0.6 | 1.2
3 | CC(C)C[C@H](NC(=O)CNC(=O)[C@H](Cc1ccc(O)cc1)NC(=O)[C@H](CO)NC(=O)[C@H](Cc1c[nH]c2ccccc12)NC(=O)[C@H](Cc1c[nH]cn1)NC(=O)[C@@H]1CCC(=O)N1)C(=O)N[C@@H](CCCN=C(N)N)C(=O)N1CCC[C@H]1C(=O)N(C)N ([pGlu]HWSYGLRP-X3) | 11 | 17
4 | CC(C)C[C@H](NC(=O)CNC(=O)[C@H](Cc1ccc(O)cc1)NC(=O)[C@H](CO)NC(=O)[C@H](Cc1c[nH]c2ccccc12)NC(=O)[C@H](Cc1c[nH]cn1)NC(=O)[C@@H]1CCC(=O)N1)C(=O)N[C@@H](CCCN=C(N)N)C(=O)N1CCC[C@H]1C(=O)NNC=O ([pGlu]HWSYGLRP-X4) | 10 | 15.3
5 | CC(C)C[C@H](NC(=O)CNC(=O)[C@H](Cc1ccc(O)cc1)NC(=O)[C@H](CO)NC(=O)[C@H](Cc1c[nH]c2ccccc12)NC(=O)[C@H](Cc1c[nH]cn1)NC(=O)[C@@H]1CCC(=O)N1)C(=O)N[C@@H](CCCN=C(N)N)C(=O)N1CCC[C@H]1C(=O)N/N=C(\N)S ([pGlu]HWSYGLRP-X5) | 4.6 | 6.5
6 | CC(C)C[C@H](NC(=O)CNC(=O)[C@H](Cc1ccc(O)cc1)NC(=O)[C@H](CO)NC(=O)[C@H](Cc1c[nH]c2ccccc12)NC(=O)[C@H](Cc1cnc[nH]1)NC(=O)[C@@H]1CCC(=O)N1)C(=O)N[C@@H](CCCNC(=N)N)C(=O)N1CCC[C@H]1C(=O)NCC(N)=O [GONADORELIN] | 100 | 100
